The results in this text go back to publication PMC8395708 (JACS Au, 2021).

Series [1] in a line: Effect of BSA or L-cysteine on degradation of DNIC-1 in PBS. It is filed as physicochemical. A digest of the protocol: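 UV-vis stability: 25 μM test compound with 10 mg/mL BSA in PBS pH 7.4 at 37 °C under air. […] The same design was used with 150 μM L-cysteine instead of BSA, and with BSA under anaerobic conditions. Three independent experiments.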
The target of series [2] is bovine serum albumin (BSA) (Bos taurus, UniProt P02769). In words: Reaction of DNIC-1 with bovine serum albumin. The format is binding. To be noted: PBS pH 7.4, 37 °C, EPR.
A short description of series [3]: NO release, Nitrate/Nitrite Colorimetric Assay. The format is physicochemical. To be noted: degradation of BSA-bound DNIC, PBS pH 7.4. A digest of the protocol: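 25 μM test compound was left to degrade under air for 2 d in 50 mM phosphate pH 7.4, SIF or SGFsp, or with BSA in PBS pH 7.4. For nitrate/nitrite, 10 μL sample was diluted in kit buffer with enzyme cofactor and nitrate reductase for 1 h at room temperature. NO equivalents were calculated from 0–35 μM nitrite/nitrate standard curves.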

Series [4] is classed as in vivo, C57BL/6JNarl mice. To be noted: mice, oral gavage 13.25 mg/kg.

Sequence of bovine serum albumin (BSA) (P02769 25-607): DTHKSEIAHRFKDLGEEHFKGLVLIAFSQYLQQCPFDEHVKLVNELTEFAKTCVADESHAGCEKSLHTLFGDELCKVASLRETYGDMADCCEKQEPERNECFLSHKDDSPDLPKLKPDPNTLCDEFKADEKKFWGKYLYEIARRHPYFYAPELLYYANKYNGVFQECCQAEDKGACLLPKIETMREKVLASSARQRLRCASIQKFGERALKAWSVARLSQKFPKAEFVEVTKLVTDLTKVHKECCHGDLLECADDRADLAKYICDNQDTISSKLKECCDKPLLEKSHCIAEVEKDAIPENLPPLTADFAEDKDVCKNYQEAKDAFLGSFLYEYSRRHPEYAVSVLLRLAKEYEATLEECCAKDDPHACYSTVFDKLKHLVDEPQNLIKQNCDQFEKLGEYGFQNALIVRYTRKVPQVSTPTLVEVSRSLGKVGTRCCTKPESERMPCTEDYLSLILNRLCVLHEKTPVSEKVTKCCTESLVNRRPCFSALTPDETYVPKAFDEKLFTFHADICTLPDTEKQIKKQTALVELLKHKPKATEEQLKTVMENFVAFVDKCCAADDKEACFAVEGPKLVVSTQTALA

As for “[(NO)2Fe(SR)(BSA)] (R = CH2CH2OH) [BSA-bound DNIC]”, the “half-life of BSA-bound DNIC (UV-vis decay at 384 and 565 nm)” value in series [1] (25 μM DNIC-1 + 10 mg/mL BSA, PBS pH 7.4, aerobic, 37 °C) stood at 3.5 ± 0.3 h. In addition, the “half-life of BSA-bound DNIC (decay of EPR signal)” value in series [1] (25 μM DNIC-1 + 50 mg/mL BSA, PBS pH 7.4, aerobic, 37 °C, EPR) was determined as 3.5 ± 0.2 h. Also, the “stability under anaerobic condition” value in series [1] (10 mg/mL BSA, PBS pH 7.4, 37 °C, 24 h, anaerobic) is listed as “No change of the UV–vis spectra”. Besides, the “reaction time to plateau of BSA-bound DNIC formation” value in series [2] was found to be 15 min. In addition, the released nitric oxide in series [3] is around 1.4 equiv.

As to “[(NO)2Fe(SR)(mucin)] (R = CH2CH2OH) [mucin-bound DNIC]”, the “half-life in the small intestine” value in series [4] came out at 3.0 ± 0.6 h.
